Compound activity (PubChem)
Rtt109 HAT inh: inhibitors of C. albicans Rtt109/Vps75 HAT, primary screen, biochemical, ThioGlo CoA-SH fluorescence, plate reader | 330,000 tested, 0.16% active | purified Rtt109/Vps75, 4 h | AID 540336, 2011 | inhibition, % at 34.9 µM;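 active = inhibition of at least 50% in every replicate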
Target sequence (Q5AAJ8 whole entry, looked up): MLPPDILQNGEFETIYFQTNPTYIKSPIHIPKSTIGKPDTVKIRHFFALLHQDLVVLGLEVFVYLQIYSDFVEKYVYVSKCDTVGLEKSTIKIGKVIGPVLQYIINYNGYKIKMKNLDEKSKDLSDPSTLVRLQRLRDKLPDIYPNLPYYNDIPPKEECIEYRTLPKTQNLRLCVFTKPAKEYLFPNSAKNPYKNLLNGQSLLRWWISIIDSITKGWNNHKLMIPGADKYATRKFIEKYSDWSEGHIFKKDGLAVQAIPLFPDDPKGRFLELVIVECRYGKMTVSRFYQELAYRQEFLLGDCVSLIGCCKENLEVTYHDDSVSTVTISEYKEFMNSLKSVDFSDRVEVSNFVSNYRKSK
JMJD2C inh: inhibitors of GASC-1 histone demethylase, primary screen, biochemical, fluorescence, DELFIA europium | 330,000 tested, 0.069% active | Lysine-specific demethylase 4C (Homo sapiens), Q9H3R0 | inhibition, % at 2.35 µM | GST-JMJD2C(1-420) H3K9me3 demethylation;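 active = more than half of a compound's replicate wells show inhibition beyond 50%, single wells judged on their own value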;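 note: signal counts dimethyl H3K9 product captured on neutravidin plate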
T cell modulator: modulators of CD8 T cell-vesicle binding, primary screen, mouse 2C CD8+ T cells, flow cytometry | 2C CD8+ T cell-vesicle binding; hits give low values | response (vesicle binding), % at 7 µM | 330,000 tested, 0.068% active;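 active = response, share of CD8 T cells binding vesicles, and their 90th percentile fluorescence all below set limits, cut at about 80% in these data, passing the limit was not always enough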;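 note: values below 100% mean blocked vesicle binding to the CD8+ T cells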
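System: murine 2C transgenic CD8+ T lymphocytes; also added: QL9-loaded Drosophila micro-vesicles; times: binding 1.5 h at 37 °C; measured by: flow cytometry, PE anti-B7-1 (FL2) versus Alexa647 anti-CD8 (FL8), PFA-fixed; control set: Peptide-free naked vesicles (low) and QL9 vesicles with 0.7% DMSO vehicle (high)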
NR3A LBD binder: binders of NR3A ligand-binding domain, primary screen, biophysical, differential scanning fluorimetry, uHTS | 340,000 tested, 2.5% active | AID 1259313, 2017 | Tm shift relative to glycine control, % at 25 µM | Glutamate receptor ionotropic, NMDA 3A (GRIN3A) ligand-binding domain | NR3A LBD differential scanning fluorimetry, Tm shift; 0% = protein alone, 100% = glycine-bound protein;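 active = melting temperature shift of at least 10% of the positive control shift, at one fixed dose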
Hits are given with their value; 0 = inactive; ? = inconclusive; - = not tested or not shown. Most compounds without a hit are left out; they make up all but 2.8% or so of the library.

SMILES | Rtt109 HAT inh | JMJD2C inh | T cell modulator | NR3A LBD binder
COc1ccc(NC(=O)c2ccc3[nH]c(C)c(C)c3c2)c(OC)c1 | 0 | 0 | 0 | 14.8
Cc1cc(C)cc(OCC(=O)OC(C)C(=O)Nc2ccc(Cl)cn2)c1 (stereo not given) | 0 | 0 | 0 | 0
COc1ccc(C(=O)Nc2ccc(S(=O)(=O)N3CCCCC3)cc2)cc1 | 0 | 0 | 0 | 23.6
O=C(CN1C(=O)S/C(=C\c2ccccc2)C1=O)NNC(=O)c1ccccc1O | 0 | 0 | 0 | 0
CNC(=O)COc1coc(CN2CCN(c3ccccc3OC)CC2)cc1=O | 0 | 0 | 0 | 0
CC(=O)Nc1ccc(S(=O)(=O)NC(C)C(=O)NCC(c2ccco2)N(C)C)cc1 (stereo not given) | 0 | - | - | 0
O=C(NN(CC(O)COc1ccccc1)CC(O)COc1ccccc1)c1ccccc1 (stereo not given) | 0 | 0 | 0 | 0
COc1ccc(Cl)cc1NC(=O)c1cc(-c2ccccc2O)n[nH]1 | 0 | 0 | 0 | 23.9
Cc1cc(C)c(S(=O)(=O)ON2C(=O)c3ccccc3C2=O)cc1C | 0 | 0 | 0 | 0
CCOC(=O)c1sc(=S)n(C)c1NC(=O)c1ccccc1C | 0 | 0 | 0 | 14.4
CCN(CC)CCNC(=O)C(Oc1ccccc1)Oc1ccccc1 | 0 | 0 | 0 | 31
Cc1ccc(NC(=S)N/N=C/c2ccc([N+](=O)[O-])s2)cc1 | 0 | 0 | 0 | 23
Cc1cc(C(=O)NC2CC(C)(C)Cc3c2cnn3-c2cccc(F)c2)nn1C (stereo not given) | 0 | 0 | 0 | 12
O=C(CC1NCCNC1=O)Nc1cccc([N+](=O)[O-])c1 (stereo not given) | 0 | 0 | 0 | 0
COC(=O)c1cn[nH]c1NC(=S)Nc1ccccc1C | 0 | 0 | 0 | 0
O=C(NCc1cccc(Cl)c1)c1ccc(S(=O)(=O)Nc2cccc(C(F)(F)F)c2)cc1 | 0 | 0 | 0 | 28
O=C(NCc1ccc2c(c1)OCO2)c1ccc(CS(=O)Cc2ccc(Cl)cc2)o1 (stereo not given) | 0 | 0 | 0 | 0
O=C(Nc1cccnc1)c1cc2c(s1)-c1ccccc1OC2 | 0 | 0 | 0 | 35
O=C(N/N=C/c1ccc2c(c1)OCO2)c1sc2cccc(Cl)c2c1Cl | 0 | 0 | 0 | 24
CC(C(=O)O)n1c(-c2ccn[nH]2)n[nH]c1=S (stereo not given) | 0 | 0 | 0 | 0
O=C(COC(=O)C1COc2ccccc2O1)Nc1ccc(Cl)cc1 (stereo not given) | 0 | 0 | 0 | 0
COc1cc(NS(=O)(=O)c2ccc(F)cc2)c(C(=O)O)cc1OC | - | 0 | 0 | 12
CCN(CC(=O)Nc1c(F)cccc1F)C(=O)c1ccccn1 | 0 | 0 | 0 | 0
COc1ccc(-c2csc(NC(=O)c3ccccc3F)n2)cc1 | 0 | 0 | 0 | 0
Fc1ccc(CCNC(=S)Nc2ccc(F)c(Cl)c2)cc1 | 0 | 0 | 0 | 34.9
SMILES | Rtt109 HAT inh | JMJD2C inh | T cell modulator | NR3A LBD binder
COc1cc(C(=O)N/C(=C/c2ccc(F)cc2)C(=O)NC(C(=O)O)c2ccccc2)cc(OC)c1OC (stereo not given) | 0 | 0 | 0 | 0
COC(=O)c1ccc(COc2ccccc2/C=C(\C#N)C(=O)Nc2ccc(C)cc2C)cc1 | 0 | 0 | 0 | 0
CC1=NN(c2cccc(Cl)c2)C(=O)C1 | 0 | 0 | 0 | 11
NN=C1c2ccccc2-c2ccc(N)cc21 | 0 | - | - | 0
CCc1nn2c(=O)cc(COC(=O)c3ccc(SC)cc3OC)nc2s1 | 0 | 0 | 0 | 0
c1ccc2nc(N3CCCC3)c(N3CCCC3)nc2c1 | 0 | 0 | 0 | 11
CCOc1ccc(NC(=O)Nc2ccc3c(c2)N(C)C(=O)CS3)cc1 | 0 | 0 | 0 | 18
CCOc1cc(N2CCOCC2)c(OCC)cc1NC(=O)CN1C(=O)N(C)C2(CCCCC2)C1=O | 0 | 0 | 0 | 0
Cc1cccc([C@@H]2[C@@H]3C(=O)N(Cc4ccccc4)C(=O)[C@@H]3[C@]3(C)C(=O)N(c4ccc(C(F)(F)F)cc4)C(=O)N23)c1 | 0 | 0 | 0 | 13
Cc1cccc2c1-c1sc(C(=O)Nc3nccs3)cc1CO2 | 0 | 0 | 0 | 0
N#CCn1cc(/C=N/NC(=O)c2cc3c(ccc4ccccc43)o2)c2ccccc21 | 0 | 0 | 0 | 24.8
CCCCn1c(N)c(N(Cc2ccccc2OC)C(=O)c2sccc2C)c(=O)[nH]c1=O | 50.4 | ? | 0 | 0
CCCCCC[N+](C)(C)CC/C=C1/c2ccccc2Sc2ccc(Cl)cc21 | 73 | 0 | 0 | 0
CNC(=O)c1nn(-c2ccc(C)cc2)ccc1=O | 0 | 0 | 0 | 0
O=C(O)c1ccc(NS(=O)(=O)c2ccc(N3CCCC3)c([N+](=O)[O-])c2)cc1 | 0 | 0 | 0 | 10.0
O=C(c1ccc2c(=O)n(C3CCCC3)c(=S)[nH]c2c1)N1CCN(C2CCCCC2)CC1 | 0 | 0 | 0 | 0
COc1cc(NC(=O)Nc2ccc3c(c2)OCO3)cc(OC)c1OC | 0 | 0 | 0 | 26
CCN(CC)S(=O)(=O)c1ccc(C(=O)NCCOC(=O)c2ccc(F)cc2F)cc1 | 0 | 0 | 0 | 19.0
COC(=O)c1cn[nH]c1NC(=S)Nc1ccc(C)cc1Cl | 0 | 0 | 0 | 30.2
COc1ccc(OC)c(N(CC(=O)Nc2ccccc2C(=O)NCc2ccco2)S(C)(=O)=O)c1 | 0 | 0 | 0 | 13
CCOc1ccc(NC(=O)CN(C)C(=O)c2cccnc2Sc2ccccc2Cl)cc1OCC | 0 | 0 | 0 | 0
CCOC(=O)/C=C/C(=O)Nc1cccc([N+](=O)[O-])c1 | 108 | 0 | 0 | 0
CCOC(=O)c1c(NC(=O)CSc2nnnn2-c2ccccc2)sc2c1CCC(C)C2 (stereo not given) | 0 | 0 | 0 | 17
O=C(Nc1ccc(-c2cn3ccsc3n2)cc1)C1CCCC1 | 0 | 0 | 0 | 0
COc1ccc(Br)cc1/C=C/C(=O)Nc1ccc(C)cc1 | 0 | 0 | 0 | 20
O=C(O)c1ccc(NC(=O)c2cccc(S(=O)(=O)Nc3ccc(C(=O)O)cc3)c2)cc1 | 0 | 0 | 0 | 0
CCC(Oc1ccccc1)C(=O)Nc1ccccc1C(=O)N1CCCCC1 (stereo not given) | 0 | 0 | 0 | 0
CCOc1ccc(Br)cc1S(=O)(=O)Nc1ccc(Cl)c(S(=O)(=O)N(CC)c2ccccc2)c1 | 0 | 0 | 0 | 13
